Active and inactive are the calls of the source. No cut-off for these calls is given here.
Key:
[1] = target: T1, C-X-C chemokine receptor type 3 (Homo sapiens) (UniProt P49682); assay: Positive allosteric modulation of ProLink1-tagged wild type CXCR3 (unknown origin) expressed in HEK293T cells assessed as beta-arrestin-2 recruitment at 10 uM incubated for 4 hrs by chemiluminescence-based microplate reader method; format: cell-based; details: HEK-293T
T1 sequence (whole entry): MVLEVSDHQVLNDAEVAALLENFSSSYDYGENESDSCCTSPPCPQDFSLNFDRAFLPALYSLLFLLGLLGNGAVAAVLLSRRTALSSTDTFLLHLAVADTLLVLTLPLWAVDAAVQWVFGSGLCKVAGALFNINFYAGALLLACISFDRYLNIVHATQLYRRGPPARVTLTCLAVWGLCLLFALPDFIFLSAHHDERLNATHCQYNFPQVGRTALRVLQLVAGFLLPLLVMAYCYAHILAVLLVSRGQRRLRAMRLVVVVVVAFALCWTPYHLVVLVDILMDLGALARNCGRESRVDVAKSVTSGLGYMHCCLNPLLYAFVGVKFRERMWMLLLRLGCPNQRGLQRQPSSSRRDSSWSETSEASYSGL
In short: (§1)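 HEK293 cells stably expressing β-gal enzyme acceptor, transiently transfected with PK1- or PK2-tagged wild-type CXCR3, 2000 cells/well, grown overnight at 37 °C. Compounds or CXCL11 in PBS pH 7.4 with 0.20% BSA added for 4 h. Detection mix 60 min at room temperature, then chemiluminescence read. Efficacy expressed as % of CXCL11 effect. Two to three experiments in triplicate.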

[2] = target: T1, C-X-C chemokine receptor type 3 (Homo sapiens); assay: Positive allosteric modulation of human CXCR3 expressed in HEK293T cell membranes after 30 mins by [35S]GTPgammaS incorporation assay relative to CXCL11; format: functional; details: HEK-293T
In short: (§2)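 Membranes from HEK293 cells stably expressing CXCR3 (30 µg/mL protein) in 20 mM HEPES, 10 mM MgCl2, 100 mM NaCl, 100 mg/L saponin, pH 7.4. Compound plus 1 µM GDP preincubated 30 min at 37 °C, then 0.10 nM [35S]GTPγS added for 30 min at 37 °C. Filtered on GF/B and counted. Efficacy expressed as % of CXCL11. Three experiments in triplicate, pEC50 by nonlinear regression.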

[3] = target: T1, C-X-C chemokine receptor type 3 (Homo sapiens); assay: Displacement of [125I]CXCL11 from human CXCR3 isoform 1 expressed in African green monkey COS7 cells after 3 hrs by liquid scintillation counting method; format: cell-based; details: COS-7
In short: (§3)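 Cells washed in 50 mM HEPES/5 g/L BSA and chilled 15 min at 4 °C. Ligands added, then 10-15 pM [125I]CXCL11 (Chloramine-T labelled, HPLC-purified). Incubation 3 h at 4 °C, washes, bound radioactivity read by liquid scintillation.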

[4] = target: T1, C-X-C chemokine receptor type 3 (Homo sapiens); assay: Positive allosteric modulation of ProLink1-tagged wild type CXCR3 (unknown origin) expressed in HEK293T cells assessed as beta-arrestin-2 recruitment incubated for 4 hrs by chemiluminescence-based microplate reader method relative to CXCL11; format: cell-based; details: HEK-293T; in short: as §1
[5] = target: T1, C-X-C chemokine receptor type 3 (Homo sapiens); assay: Induction of C-terminal eGFP-tagged CXCR3 (unknown origin) internalization expressed in HEK293T cells at 1 to 10 uM after 60 mins by scanning laser confocal microscopy; format: cell-based; details: HEK-293T
In short: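 HEK293T cells transiently transfected with C-terminally eGFP-tagged CXCR3, moved to poly-L-lysine coverslips at 24 h. Two days post-transfection, treated 60 min at 37 °C with compound (10 µM and 1 µM) or 100 nM CXCL11. Fixed in 4% paraformaldehyde and imaged by confocal laser scanning microscopy.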

[6] = target: T1, C-X-C chemokine receptor type 3 (Homo sapiens); assay: Effect on CXCL11-induced beta-arrestin-2 recruitment to wild type CXCR3 (unknown origin) expressed in HEK293T cells at 10 to 1000 nM incubated for 4 hrs by chemiluminescence-based microplate reader method; format: cell-based; details: HEK-293T
[7] = target: T1, C-X-C chemokine receptor type 3 (Homo sapiens); assay: Antagonist activity at CXCR3 (unknown origin) expressed in HEK293 cells assessed as inhibition of CXCL11-mediated cell migration after 5 hrs by transwell migration assay; format: cell-based
In short: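 CXCR3-transfected HEK293 cells (calcium phosphate, used 48 h post-transfection), serum-starved, pre-incubated 15 min with compound. Compound present in both upper chamber (1 × 10^5 cells/well, 0.2% serum DMEM) and lower chamber containing CXCL11. Migration 5 h at 37 °C. Migrated cells fixed in 3.7% formaldehyde, stained with crystal violet, counted in 5 predefined areas.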

[8] = target: T1, C-X-C chemokine receptor type 3 (Homo sapiens); assay: Inhibition of CXCL10-mediated activation of human CXCR3 expressed in HEK cells; format: cell-based; details: HEK293
[9] = target: T1, C-X-C chemokine receptor type 3 (Homo sapiens); assay: Induction of FLAG-tagged CXCR3 (unknown origin) internalization expressed in HEK293T cells at 10 uM after 60 mins by ELISA; format: cell-based; details: HEK-293T
In short: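 FLAG-CXCR3-transfected HEK293T cells replated on poly-D-lysine. At 48 h, serum-free DMEM with compound (10 µM) or CXCL11 (100 nM) for 1 h at 37 °C. Cells fixed in 4% formaldehyde. Surface receptor detected with anti-FLAG antibody and peroxidase-conjugated anti-mouse IgG, o-phenylenediamine substrate, stopped with 1M H2SO4, absorbance at 492 nm.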

[10] = target: T1, C-X-C chemokine receptor type 3 (Homo sapiens); assay: Inhibition of CXCL11-mediated activation of human CXCR3 expressed in HEK cells; format: cell-based; details: HEK293
[11] = target: T1, C-X-C chemokine receptor type 3 (Homo sapiens); assay: Positive allosteric modulation of CXCR3 (unknown origin) expressed in HEK293 cells assessed as induction of cell migration at 100 nM after 5 hrs by transwell migration assay relative to control; format: cell-based
In short: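 HEK293 cells transiently transfected with CXCR3 by calcium phosphate, used 48 h later, serum-starved. Compound placed in lower (source) chamber in 0.2% serum DMEM. Cells (1 × 10^5/well) in upper chamber, 5 h migration at 37 °C. Crystal-violet-stained migrated cells counted in 5 predefined areas and compared with buffer control.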

[12] = Cytotoxicity against HEK293T cells expressing CXCR3 at 10 uM incubated overnight by ApoTox-Glo Triplex assay; format: cell-based; details: human, hek-293t
In short: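 10,000 HEK293T cells stably expressing CXCR3 incubated overnight with compound at 10 µM. ApoTox-Glo triplex. Viability read by fluorescence at 400Ex/505Em (GF-AFC) and cytotoxicity at 485Ex/520Em (bis-AAF-R110), each after a 30 min reagent step. Caspase-3/7 luminescence then read after a further 30 min.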

[13] = target: T1, C-X-C chemokine receptor type 3 (Homo sapiens); assay: Displacement of [125I]CXCL11 from human CXCR3 isoform 1 expressed in African green monkey COS7 cells at 1 uM after 3 hrs by liquid scintillation counting method; format: cell-based; details: COS-7; in short: as §3
[14] = target: T1, C-X-C chemokine receptor type 3 (Homo sapiens); assay: Positive allosteric modulation of human CXCR3 expressed in HEK293T cell membranes after 30 mins by [35S]GTPgammaS incorporation assay; format: functional; details: HEK-293T; in short: as §2
[15] = target: T1, C-X-C chemokine receptor type 3 (Homo sapiens); assay: Positive allosteric modulation of ProLink2-tagged wild type CXCR3 (unknown origin) expressed in HEK293T cells assessed as beta-arrestin-2 recruitment incubated for 4 hrs by chemiluminescence-based microplate reader method relative to CXCL11; format: cell-based; details: HEK-293T; in short: as §1
[16] = target: T1, C-X-C chemokine receptor type 3 (Homo sapiens); assay: Positive allosteric modulation of ProLink1-tagged wild type CXCR3 (unknown origin) expressed in HEK293T cells assessed as beta-arrestin-2 recruitment incubated for 4 hrs by chemiluminescence-based microplate reader method; format: cell-based; details: HEK-293T; in short: as §1

Q: Which results are given for `CC(C)(C)OC(=O)NCCCC[C@H](NC(=O)[C@@H]1Cc2ccccc2CN1C(=O)CCC(=O)c1ccccc1)C(=O)NCC(c1ccccc1)c1ccccc1`?
A: Activity [1]: 70%; Efficacy [2]: 47%

Q: What does the source list for `CC(C)(C)OC(=O)N[C@@H](CCCCNC(=O)[C@@H]1Cc2ccccc2CN1C(=O)CCC(=O)c1ccccc1)C(=O)NCC(c1ccccc1)c1ccccc1`?
A: inhibition [3]: inactive; Efficacy [4]: 30%; Activity [5]: Active; Efficacy [2]: inactive; Activity [6]: inactive; inhibition [7]: inactive; inhibition [8]: inactive; Activity [9]: Active; inhibition [10]: inactive; fold change (FC) [11]: 0.25; Activity [12]: Non-toxic; inhibition [13]: inactive; pEC50 [14]: inactive; Efficacy [15]: 66%

Q: For `COc1ccc(C(=O)CCC(=O)N2Cc3ccccc3C[C@H]2C(=O)NCCCC[C@H](NC(=O)OC(C)(C)C)C(=O)NCC(c2ccccc2)c2ccccc2)cc1`, which inhibition [3] is on record?
A: The inhibition was “inactive”.

Q: What about the Efficacy [4] of the same compound?
A: The Efficacy was “inactive”.

Q: And the Activity [5]?
A: Its Activity is “inactive”.

Q: And the Efficacy [2]?
A: Its Efficacy is 50%.

Q: And the inhibition [7]?
A: Its inhibition is “inactive”.

Q: And the inhibition [8]?
A: Its inhibition is “inactive”.

Q: What about the inhibition [10] of the same compound?
A: Its inhibition is “inactive”.

Q: What about the fold change (FC) [11] of the same compound?
A: The fold change (FC) was 0.25.

Q: What about the Activity [12] of the same compound?
A: Its Activity is “Non-toxic”.

Q: What about the inhibition [13] of the same compound?
A: Its inhibition is “inactive”.

Q: And the pEC50 [16]?
A: The pEC50 was “inactive”.

— ChEMBL document CHEMBL3784986, “Discovery and Characterization of Biased Allosteric Agonists of the Chemokine Receptor CXCR3” (J Med Chem, 2016)
